Blank lines part the entries; values can stand above or below the compound they belong to. Activity calls are given as the source filed them. No cut-off for these calls is given here. Positions of bridges follow the written chain, without caps; N, C: chain ends. Non-standard residues stand in square brackets, D forms with d. Residues, ends and D or L forms follow the SMILES beside them. hArg = N=C(N)NCCCC[C@H](N)C(=O)O; Mpa = O=C(O)CCS
Experiments:
[1] = Antiplatelet activity in platelet (unknown origin) assessed as inhibition of platelet aggregation; assay type: functional, cell-based
Canis familiaris [2] = assay: Volume of distribution in dog at 26.5 mg/kg, po; assay type: ADME, organism-based, Canis lupus familiaris; design: dose 26.5 mg/kg, route oral; details: in vivo
[3] = AUC (infinity) in dog at 26.5 mg/kg, iv; assay type: ADME, organism-based, Canis lupus familiaris; design: time infinity, dose 26.5 mg/kg, route intravenous; details: plasma
[4] = Tmax in dog at 26.5 mg/kg, iv; assay type: ADME, organism-based, Canis lupus familiaris; design: dose 26.5 mg/kg, route intravenous; details: in vivo
[5] = Volume of distribution in dog at 26.5 mg/kg, iv; assay type: ADME, organism-based, Canis lupus familiaris; design: dose 26.5 mg/kg, route intravenous; details: in vivo
[6] = Tmax in dog at 26.5 mg/kg, po; assay type: ADME, organism-based, Canis lupus familiaris; design: dose 26.5 mg/kg, route oral; details: in vivo
[7] = Clearance in dog at 26.5 mg/kg, iv; assay type: ADME, organism-based, Canis lupus familiaris; design: dose 26.5 mg/kg, route intravenous; details: in vivo
[8] = Elimination half life in dog at 26.5 mg/kg, iv; assay type: ADME, organism-based, Canis lupus familiaris; design: dose 26.5 mg/kg, route intravenous; details: in vivo, read-out: beta t1/2
[9] = Cmax in dog at 53 mg/kg, po; assay type: ADME, organism-based, Canis lupus familiaris; design: dose 53 mg/kg, route oral; details: in vivo
[10] = Cmax in dog at 26.5 mg/kg, po; assay type: ADME, organism-based, Canis lupus familiaris; design: dose 26.5 mg/kg, route oral; details: in vivo
[11] = Clearance in dog at 53 mg/kg, po; assay type: ADME, organism-based, Canis lupus familiaris; design: dose 53 mg/kg, route oral; details: in vivo
[12] = Oral bioavailability in dog at 26.5 to 53 mg/kg; assay type: ADME, organism-based, Canis lupus familiaris; details: in vivo
[13] = Tmax in dog at 53 mg/kg, po; assay type: ADME, organism-based, Canis lupus familiaris; design: dose 53 mg/kg, route oral; details: in vivo
[14] = AUC (infinity) in dog at 26.5 mg/kg, po; assay type: ADME, organism-based, Canis lupus familiaris; design: time infinity, dose 26.5 mg/kg, route oral; details: plasma
[15] = Clearance in dog at 26.5 mg/kg, po; assay type: ADME, organism-based, Canis lupus familiaris; design: dose 26.5 mg/kg, route oral; details: in vivo
[16] = Terminal elimination rate constant in dog at 26.5 mg/kg, iv; assay type: ADME, organism-based, Canis lupus familiaris; design: dose 26.5 mg/kg, route intravenous; details: in vivo
Canis familiaris [17] = assay: Volume of distribution in dog at 53 mg/kg, po; assay type: ADME, organism-based, Canis lupus familiaris; design: dose 53 mg/kg, route oral; details: in vivo
[18] = Elimination half life in dog at 53 mg/kg, po; assay type: ADME, organism-based, Canis lupus familiaris; design: dose 53 mg/kg, route oral; details: in vivo, read-out: beta t1/2
[19] = Terminal elimination rate constant in dog at 53 mg/kg, po; assay type: ADME, organism-based, Canis lupus familiaris; design: dose 53 mg/kg, route oral; details: in vivo
[20] = Cmax in dog at 26.5 mg/kg, iv; assay type: ADME, organism-based, Canis lupus familiaris; design: dose 26.5 mg/kg, route intravenous; details: in vivo
[21] = Terminal elimination rate constant in dog at 26.5 mg/kg, po; assay type: ADME, organism-based, Canis lupus familiaris; design: dose 26.5 mg/kg, route oral; details: in vivo
[22] = Elimination half life in dog at 26.5 mg/kg, po; assay type: ADME, organism-based, Canis lupus familiaris; design: dose 26.5 mg/kg, route oral; details: in vivo, read-out: beta t1/2
[23] = AUC (infinity) in dog at 53 mg/kg, po; assay type: ADME, organism-based, Canis lupus familiaris; design: time infinity, dose 53 mg/kg, route oral; details: plasma
[24] = Thermodynamic solubility of the compound at pH 7.4 by CLND method; assay type: physicochemical; details: buffer
Summary of the method: (§1)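 Triplicate solubility measurements in aqueous buffer at the pH named in each line. Quantified by chemiluminescent nitrogen detection (CLND) and reported in μg/mL. An LC method was also run alongside.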

[25] = Thermodynamic solubility of the compound at pH 12 by CLND method; assay type: physicochemical; details: buffer; summary of the method: as §1
hERG (KCNH2) = hERG (KCNH2) (Homo sapiens, UniProt Q12809); assay: Inhibition of human ERG channel at 25 uM
[26] = Kinetic solubility of the compound at pH 12 by CLND method; assay type: physicochemical; details: buffer
Liver microsome [27] = assay: Intrinsic clearance in rat liver microsomes; assay type: ADME
[28] = Metabolic stability in mouse plasma after 120 mins; assay type: ADME, cell-free; details: read-out: Stability
Summary of the method: (§2)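 Stability in mouse plasma run in triplicate; percent remaining read at 15, 60 and 120 min.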

[29] = Intrinsic clearance in mouse liver microsomes; assay type: ADME, Microsome
[30] = Metabolic stability in mouse plasma after 15 mins; assay type: ADME, cell-free; details: read-out: Stability; summary of the method: as §2
[31] = Metabolic stability in mouse plasma after 60 mins; assay type: ADME, cell-free; details: read-out: Stability; summary of the method: as §2
[32] = molecular target: T1, Integrin alpha-IIb/beta-3 (Homo sapiens) (UniProt P05106+P08514); assay: Inhibition of […] receptor (unknown origin) assessed as inhibition of platelet adhesion at 1 uM
[33] = Thermodynamic solubility of the compound at pH 8.5 by CLND method; assay type: physicochemical; details: buffer; summary of the method: as §1
[34] = Kinetic solubility of the compound at pH 7.4 by CLND method; assay type: physicochemical; details: buffer
[35] = Kinetic solubility of the compound at pH 8.5 by CLND method; assay type: physicochemical; details: buffer
[36] = Thermodynamic solubility of the compound at pH 6.6 by CLND method; assay type: physicochemical; details: buffer; summary of the method: as §1
[37] = Kinetic solubility of the compound at pH 6.6 by CLND method; assay type: physicochemical; details: buffer
[38] = molecular target: T1, Integrin alpha-IIb/beta-3 (Homo sapiens); assay: Inhibition of […] receptor (unknown origin) assessed as inhibition of platelet adhesion at 100 uM
[39] = molecular target: T1, Integrin alpha-IIb/beta-3 (Homo sapiens); assay: Inhibition of […] receptor (unknown origin) assessed as inhibition of platelet adhesion at 50 uM
[40] = Fraction unbound in whole blood (unknown origin); assay type: ADME, tissue-based
[41] = molecular target: Integrin alpha-V/beta-3 (Homo sapiens) (UniProt P05106+P06756); assay: Antagonist activity at alphaVbeta3 receptor (unknown origin); assay type: protein-complex assay
[42] = Metabolic stability in mouse hepatocytes assessed as compound remaining after 120 mins; assay type: ADME, cell-based, Hepatocyte; details: read-out: Stability
Liver microsome [43] = assay: Intrinsic clearance in human liver microsomes; assay type: ADME
Summary of the method: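 Liver microsomal stability run in parallel for mouse, rat and human microsomes. Intrinsic clearance reported in μL/min/mg protein, with microsomal half-life in min.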

[44] = Fraction unbound in plasma (unknown origin); assay type: ADME, cell-free
[45] = molecular target: T1, Integrin alpha-IIb/beta-3 (Homo sapiens); details: 10 uM

Chain of hERG (KCNH2) (Q12809 whole entry): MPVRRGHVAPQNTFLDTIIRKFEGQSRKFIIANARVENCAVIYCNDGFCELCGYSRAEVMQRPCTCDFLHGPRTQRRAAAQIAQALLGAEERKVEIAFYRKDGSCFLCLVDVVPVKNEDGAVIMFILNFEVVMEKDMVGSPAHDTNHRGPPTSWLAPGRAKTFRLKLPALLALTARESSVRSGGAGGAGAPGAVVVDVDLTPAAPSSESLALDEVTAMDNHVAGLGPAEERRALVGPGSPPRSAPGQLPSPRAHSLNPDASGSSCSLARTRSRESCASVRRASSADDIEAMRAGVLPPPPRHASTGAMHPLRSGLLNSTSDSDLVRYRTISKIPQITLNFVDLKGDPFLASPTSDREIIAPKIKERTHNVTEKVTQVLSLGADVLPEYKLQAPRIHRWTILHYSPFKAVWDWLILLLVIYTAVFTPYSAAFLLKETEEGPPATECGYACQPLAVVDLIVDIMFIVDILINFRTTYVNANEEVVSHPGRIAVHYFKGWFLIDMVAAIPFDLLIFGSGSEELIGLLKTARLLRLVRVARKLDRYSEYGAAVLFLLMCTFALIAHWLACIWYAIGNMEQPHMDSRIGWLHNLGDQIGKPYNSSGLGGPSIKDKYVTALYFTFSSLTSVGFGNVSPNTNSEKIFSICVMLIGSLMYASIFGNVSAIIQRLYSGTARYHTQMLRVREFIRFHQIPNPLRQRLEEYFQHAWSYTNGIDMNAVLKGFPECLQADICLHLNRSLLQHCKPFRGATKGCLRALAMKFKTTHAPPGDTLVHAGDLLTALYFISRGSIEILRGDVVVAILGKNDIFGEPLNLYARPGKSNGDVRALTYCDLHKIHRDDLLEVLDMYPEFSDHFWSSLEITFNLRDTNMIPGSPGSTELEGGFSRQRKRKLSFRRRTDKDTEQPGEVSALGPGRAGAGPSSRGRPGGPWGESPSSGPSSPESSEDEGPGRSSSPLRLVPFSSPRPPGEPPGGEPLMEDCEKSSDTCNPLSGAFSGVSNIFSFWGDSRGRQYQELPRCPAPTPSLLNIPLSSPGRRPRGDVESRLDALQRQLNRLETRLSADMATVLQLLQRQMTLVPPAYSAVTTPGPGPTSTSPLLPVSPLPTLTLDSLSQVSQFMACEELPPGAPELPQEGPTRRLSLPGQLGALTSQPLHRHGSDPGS

Structure (SMILES): CCc1nn2c(=O)cc(N3CCNCC3)nc2s1
IC50 [1]: 4 µM
Vd (Canis familiaris [2]): 3466.9 mL/kg
AUC(0-inf) [3]: 28000 ng·h/mL
Tmax [4]: 10.5 min
Vd [5]: 2.37 L/kg
Tmax [6]: 33.3 min
clearance [7]: 15.9 mL/min/kg
half-life [8]: 102 min
Cmax [9]: 11900 ng/mL
Cmax [10]: 7800 ng/mL
CL/F [11]: 18.7 mL/min/kg
bioavailability [12]: 92%
Tmax [13]: 30 min
AUC(0-inf) [14]: 27200 ng·h/mL
CL/F [15]: 16.8 mL/min/kg
k el [16]: 0.000113 s⁻¹
Vd (Canis familiaris [17]): 2947.6 mL/kg
half-life [18]: 109 min
k el [19]: 0.000107 s⁻¹
Cmax [20]: 28800 ng/mL
k el [21]: 8e-05 s⁻¹
half-life [22]: 147 min
AUC(0-inf) [23]: 47200 ng·h/mL

Structure (SMILES): NCC(=O)Nc1cccc(-c2nn3c(=O)cc(N4CCNCC4)nc3s2)c1
Therm_solubility [24]: 28 µg/mL
Therm_solubility [25]: > 400 µg/mL
inhibition at 25 µM (hERG (KCNH2)): < 5%
Kinetic_solubility [26]: 43.4 µg/mL
CLH (Liver microsome [27]): 2.83 µL/min/mg
remaining at 2 h [28]: 84.5%
CLH [29]: 0.684 µL/min/mg
remaining at 0.25 h [30]: 97.5%
remaining at 1 h [31]: 93.3%
inhibition [32]: 83%
Therm_solubility [33]: 46.2 µg/mL
Kinetic_solubility [34]: 34.6 µg/mL
Kinetic_solubility [35]: 36.1 µg/mL
Therm_solubility [36]: 41.8 µg/mL
Kinetic_solubility [37]: 35.8 µg/mL

Structure (SMILES): CCc1nn2c(=O)c(F)c(N3CCNCC3)nc2s1
IC50 [1]: 8.3 µM
inhibition [38]: 41%

Structure (SMILES): O=C(O)CNc1cccc(-c2nn3c(=O)cc(N4CCNCC4)nc3s2)c1
IC50 [1]: 2 µM
inhibition [39]: 78%

Structure (SMILES): NCC(=O)Nc1cncc(-c2nn3c(=O)cc(N4CCNCC4)nc3s2)c1 [ZALUNFIBAN]
Therm_solubility [24]: 239.5 µg/mL
Therm_solubility [25]: > 400 µg/mL
IC50 [1]: 0.045 µM
inhibition at 25 µM (hERG (KCNH2)): < 5%
Fu [40]: > 85%
Kinetic_solubility [26]: > 57.8 µg/mL
Activity [41]: inactive
remaining at 2 h [28]: 91.7%
remaining at 0.25 h [30]: 100%
remaining at 1 h [31]: 99.5%
inhibition [32]: 93%
Therm_solubility [33]: > 400 µg/mL
Kinetic_solubility [34]: > 57.8 µg/mL
remaining at 2 h [42]: > 95%
Kinetic_solubility [35]: > 57.8 µg/mL
Therm_solubility [36]: 340.4 µg/mL
CLH (Liver microsome [43]): 23.2 µL/min/mg
Fu [44]: > 30%
Kinetic_solubility [37]: > 57.8 µg/mL

Structure (SMILES): N=C(N)NCCCC[C@@H]1NC(=O)CCSSC[C@@H](C(N)=O)NC(=O)[C@@H]2CCCN2C(=O)[C@H](Cc2c[nH]c3ccccc23)NC(=O)[C@H](CC(=O)O)NC(=O)CNC1=O [EPTIFIBATIDE] ([Mpa][hArg]GDWPC-NH2; disulfide 1-7)
IC50 [1]: 0.012 µM

Structure (SMILES): O=C(O)c1cccc(-c2nn3c(=O)cc(N4CCNCC4)nc3s2)c1
IC50 [1]: 80 µM
inhibition [39]: 37%

Structure (SMILES): CCc1nn2c(=O)cc(N3CCN(C)CC3)nc2s1
IC50 [1]: > 100 µM
inhibition [38]: 35%

The remaining lines, values ahead:

IC50 [1]: 0.1 µM
inhibition [32]: 69%
Structure (SMILES): NCC(=O)Nc1cc(O)cc(-c2nn3c(=O)cc(N4CCNCC4)nc3s2)c1

IC50 [1]: 0.075 µM
inhibition [32]: 89%
Structure (SMILES): NCC(=O)Nc1cc(CO)cc(-c2nn3c(=O)cc(N4CCNCC4)nc3s2)c1

IC50 [1]: 5.87 µM
inhibition [38]: 66%
Structure (SMILES): C[C@H](N)C(=O)Nc1cccc(-c2nn3c(=O)cc(N4CCNCC4)nc3s2)c1

IC50 [1]: 0.033 µM
inhibition [32]: 98%
Structure (SMILES): NCC(=O)Nc1cc(-c2nn3c(=O)cc(N4CCNCC4)nc3s2)ccn1

IC50 [1]: 6.5 µM
inhibition [39]: 49%
Structure (SMILES): O=C(O)c1ccc(-c2nn3c(=O)cc(N4CCNCC4)nc3s2)cc1

IC50 [1]: 3 µM
inhibition [38]: 56%
Structure (SMILES): O=c1cc(N2CCNCC2)nc2sc(-c3ccccc3)nn12

IC50 [1]: > 100 µM
inhibition [38]: 23%
Structure (SMILES): CCc1nn2c(=O)cc(N3CCCCC3)nc2s1

IC50 [1]: 49 µM
inhibition [38]: 20%
Structure (SMILES): CCc1nn2c(=O)cc(N3CCOCC3)nc2s1

IC50 [1]: 4 µM
inhibition [39]: 35%
Structure (SMILES): CC(C)(C)c1nn2c(=O)cc(N3CCNCC3)nc2s1

inhibition [45]: 88%
Structure (SMILES): CCCCS(=O)(=O)N[C@@H](Cc1ccc(OCCCCC2CCNCC2)cc1)C(=O)O
